# Measured values from ChEMBL document CHEMBL1671803, “Synthesis and evaluation of 11C-labeled imidazo[2,1-b]benzothiazoles (IBTs) as PET tracers for imaging β-amyloid plaques in Alzheimer's disease” (J Med Chem, 2011).
# The source made the active and inactive calls. No cut-off for these calls is given here.
# What was measured:
# [1] = target: T1, Amyloid-beta precursor protein (Homo sapiens, UniProt P05067); assay: Displacement of [3H]PiB from human amyloid beta (1-42) at 100 nM after 180 mins by liquid scintillation counter
# T1 sequence (P05067 whole entry): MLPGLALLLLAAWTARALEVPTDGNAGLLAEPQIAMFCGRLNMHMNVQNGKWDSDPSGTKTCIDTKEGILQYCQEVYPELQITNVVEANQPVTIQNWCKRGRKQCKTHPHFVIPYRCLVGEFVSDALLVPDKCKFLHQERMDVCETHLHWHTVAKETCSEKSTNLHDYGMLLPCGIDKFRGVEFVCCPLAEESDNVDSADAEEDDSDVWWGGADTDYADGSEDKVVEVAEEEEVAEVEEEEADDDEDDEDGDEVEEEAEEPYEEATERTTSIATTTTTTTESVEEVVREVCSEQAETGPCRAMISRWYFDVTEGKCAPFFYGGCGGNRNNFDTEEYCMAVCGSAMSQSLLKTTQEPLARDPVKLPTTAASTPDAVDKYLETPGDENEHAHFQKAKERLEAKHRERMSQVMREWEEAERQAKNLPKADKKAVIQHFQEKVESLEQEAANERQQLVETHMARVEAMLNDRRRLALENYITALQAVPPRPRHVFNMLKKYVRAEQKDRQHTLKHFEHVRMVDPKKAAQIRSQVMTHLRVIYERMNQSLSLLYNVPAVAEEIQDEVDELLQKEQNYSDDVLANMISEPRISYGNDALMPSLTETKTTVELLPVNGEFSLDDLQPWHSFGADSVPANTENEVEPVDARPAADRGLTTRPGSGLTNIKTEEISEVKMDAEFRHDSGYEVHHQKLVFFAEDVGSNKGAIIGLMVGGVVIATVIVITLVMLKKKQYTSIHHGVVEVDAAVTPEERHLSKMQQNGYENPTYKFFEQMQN
# [2] = target: T1, Amyloid-beta precursor protein; assay: Displacement of [3H]PiB from human amyloid beta (1-40) at 100 nM after 180 mins by liquid scintillation counter
# [3] = Drug uptake in Balb-C mouse blood assessed as compound remaining after 10 mins at 4-6 MBq by gamma counting; format: ADME, tissue-based; settings: read-out: Drug uptake
# Procedure, shortened: (§1)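 Normal Balb-C mice received an iv [11C]-labeled tracer. HPLC analysis of blood and brain homogenates was done at 10 and 30 min post-injection to give percent intact tracer (n=3).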
# [4] = Drug uptake in Balb-C mouse brain assessed as compound remaining at 4-6 MBq after 30 mins by gamma counting; format: ADME, tissue-based; settings: read-out: Drug uptake; procedure, shortened: as §1
# [5] = Drug uptake in Balb-C mouse brain assessed as compound remaining at 4-6 MBq after 10 mins by gamma counting; format: ADME, tissue-based; settings: read-out: Drug uptake; procedure, shortened: as §1
# [6] = Drug uptake in Balb-C mouse blood assessed as compound remaining at 4-6 MBq after 30 mins by gamma counting; format: ADME, tissue-based; settings: read-out: Drug uptake; procedure, shortened: as §1
# Brain [7] = assay: Drug uptake in Balb-C mouse brain at 4-6 MBq after 5 mins by gamma counting; format: ADME, tissue-based; settings: in vivo
# Procedure, shortened: (§2)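 Normal male Balb-C mice were given an iv [11C]-labeled compound. Brain uptake was measured as %ID/g at 5 and 30 min post-injection (n=5). Clearance is expressed as the 5 min/30 min %ID/g ratio.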
# [8] = Octanol-phosphate buffered saline partition coefficient, log P of the compound at pH 7.4; format: physicochemical
# Brain [9] = assay: Drug uptake in Balb-C mouse brain at 4-6 MBq by gamma counting; settings: in vivo
# Brain [10] = assay: Drug uptake in Balb-C mouse brain at 4-6 MBq after 30 mins by gamma counting; format: ADME, tissue-based; settings: in vivo, 0.5 h; procedure, shortened: as §2
# Mus musculus [11] = assay: Binding affinity to amyloid beta in telencephalon region in iv dosed APP/PS1 transgenic C57BL6/J mouse alzheimer's disease model after 5 to 30 mins by autoradiography analysis relative to control; format: functional, organism-based
# Procedure, shortened: (§3)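 APP/PS1 (ARTE10) homozygous female mice, 22 months old, with age- and gender-matched C57BL6/J female controls (two each). A single tail-vein bolus of [11C]5 mixed with [3H]1a (7.2 MBq) was given. Readouts were telencephalon/cerebellum ratios from three sources: μPET/CT coregistered to an MRI template (summed 20-30 min), dual-label digital autoradiography of 12 μm sections, and regional biodistribution, all at 30 min p.i.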
# Mus musculus [12] = assay: Binding affinity to amyloid beta in iv dosed telencephalon region in APP/PS1 transgenic C57BL6/J mouse alzheimer's disease model after 5 to 30 mins by micro PET examination relative to control; format: functional, organism-based; procedure, shortened: as §3
# Mus musculus [13] = assay: Binding affinity to amyloid beta in telencephalon region in APP/PS1 transgenic C57BL6/J mouse alzheimer's disease model at 50.2 MBq, iv after 5 to 30 mins by micro PET examination relative to control; format: functional, organism-based; settings: 50.2 M, tested as the 11C-labelled form; procedure, shortened: as §3
# Mus musculus [14] = assay: Binding affinity to amyloid beta in telencephalon region in APP/PS1 transgenic C57BL6/J mouse alzheimer's disease model at 50.2 MBq, iv after 5 to 30 mins by MRI examination relative to control; format: functional, organism-based; settings: 50.2 M, tested as the 11C-labelled form; procedure, shortened: as §3
# Mus musculus [15] = assay: Binding affinity to amyloid beta in cerebellum region in APP/PS1 transgenic C57BL6/J mouse alzheimer's disease model at 50.2 MBq, iv after 5 to 30 mins by autoradiography analysis relative to control; format: functional, organism-based; settings: 50.2 M, tested as the 11C-labelled form; procedure, shortened: as §3
# Mus musculus [16] = assay: Binding affinity to amyloid beta in telencephalon region in APP/PS1 transgenic C57BL6/J mouse alzheimer's disease model at 50.2 MBq, iv after 5 to 30 mins by autoradiography analysis relative to control; format: functional, organism-based; settings: 50.2 M, tested as the 11C-labelled form; procedure, shortened: as §3
# Mus musculus [17] = assay: Binding affinity to amyloid beta in cerebellum region in APP/PS1 transgenic C57BL6/J mouse alzheimer's disease model at 50.2 MBq, iv after 5 to 30 mins by MRI examination relative to control; format: functional, organism-based; settings: 50.2 M, tested as the 11C-labelled form; procedure, shortened: as §3
# Brain [18] = assay: Ratio of drug uptake in Balb-C mouse brain after 5 mins to drug uptake in Balb-C mouse brain after 30 mins; format: ADME, tissue-based; settings: in vivo; procedure, shortened: as §2
# Mus musculus [19] = assay: Binding affinity to amyloid beta in cerebellum region in APP/PS1 transgenic C57BL6/J mouse alzheimer's disease model at 50.2 MBq, iv after 5 to 30 mins by micro PET examination relative to control; format: functional, organism-based; settings: 50.2 M, tested as the 11C-labelled form; procedure, shortened: as §3
# [20] = tested as the 11C-labelled form
SMILES,inhibition [1],inhibition [2],logD [8],Drug uptake (Brain [9]),Drug uptake (Brain [10]),also measured
Nc1ccc(-c2cn3c(n2)sc2cc(O)ccc23)cc1,48%,48%,–,–,–,–
COc1ccc2c(c1)sc1nc(-c3ccc(N[11CH3])cc3)cn12,–,–,–,–,–,remaining at 10 min [3]: 15%; remaining at 0.5 h [4]: 91%; remaining at 10 min [5]: 95%; remaining at 0.5 h [6]: 7%; Drug uptake (Brain [7]): Active
COc1ccc2c(c1)sc1nc(-c3ccc(NC(C)=O)cc3)cn12,64%,44%,–,–,–,–
CCN(CC)c1ccc(-c2cn3c(n2)sc2cc(O)ccc23)cc1,91%,79%,–,–,–,–
CN(C)c1ccc(-c2cn3c(n2)sc2cc(O)ccc23)cc1,86%,85%,–,–,–,–
CNc1ccc(-c2nc3ccc(O)cc3s2)cc1,83%,88%,–,–,–,Activity (Mus musculus [11]; tested as the 3H-labelled form): Active; Activity (Mus musculus [12]; tested as the 3H-labelled form): Active
CCN(CC)c1ccc(-c2cn3c(n2)sc2cc(OC)ccc23)cc1,91%,79%,2.2,1.9 % ID/g,0.7 % ID/g,–
COc1ccc2c(c1)sc1nc(-c3ccc(N(C)C)cc3)cn12,91%,89%,1.9,1.9 % ID/g,0.7 % ID/g,–
CNc1ccc(-c2cn3c(n2)sc2cc(O)ccc23)cc1,73%,46%,1.2,1.9 % ID/g,0.7 % ID/g,–

# Second part, led by results:
inhibition [1],inhibition [2],logD [8],Drug uptake (Brain [9]),Drug uptake (Brain [10]),SMILES,also measured
91%,91%,–,–,–,Oc1ccc2c(c1)sc1nc(-c3ccc(N4CCCC4)cc3)cn12,–
82%,91%,1.9,1.9 % ID/g,0.7 % ID/g,COc1ccc2c(c1)sc1nc(-c3ccc(N4CCCC4)cc3)cn12,–
97%,95%,1.7,–,0.7 % ID/g,CNc1ccc(-c2cn3c(n2)sc2cc(OC)ccc23)cc1,Activity (Mus musculus [11]; [20]): Active; Ki [1]: 5.8 nM; Activity (Mus musculus [13]): Active; Activity (Mus musculus [14]): Active; Activity (Mus musculus [15]): inactive; Activity (Mus musculus [16]): Active; Ki [2]: 3.5 nM; Activity (Mus musculus [17]): inactive; Ratio (Brain [18]): 9.1; Activity (Mus musculus [12]; [20]): Active; Activity (Mus musculus [19]): inactive
74%,57%,–,–,–,COc1ccc2c(c1)sc1nc(-c3ccc(N)cc3)cn12,–
